Test results: ChEMBL document CHEMBL5357072, “Structural Modification of Noscapine via Photoredox/Nickel Dual Catalysis for the Discovery of S-Phase Arresting Agents” (ACS Med Chem Lett, 2024)

Legend:
MOLM-13 [1] = assay: Induction of apoptosis in human MOLM-13 cells assessed as necrotic cells at 10 uM incubated for 48 hrs by Annexin V-FITC/PI staining based flow cytometric analysis (reference value: 0.48%); type: functional
JeKo-1 [2] = assay: Antiproliferative activity against human JeKo-1 cells assessed as inhibition of cell growth incubated for 48 hrs by CCK8 assay; type: functional, cell-based; conditions: JeKo-1, 48 h
Procedure, shortened: (§1)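 CCK-8 growth-inhibition assay in the malignant haematological lines MOLM-13, NB4 and Jeko-1 and in normal PBMC. Cells were treated across a range of doses and IC50 taken as the half-maximal growth-inhibitory concentration. Data are mean ± SD of triplicate samples, and experiments were repeated at least three times.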

NB-4 [3] = assay: Antiproliferative activity against human NB4 cells assessed as inhibition of cell growth incubated for 48 hrs by CCK8 assay; type: functional, cell-based; conditions: NB-4, 48 h; procedure, shortened: as §1
JeKo-1 [4] = assay: Antiproliferative activity against human JeKo-1 cells assessed as cell growth inhibition at 10 uM incubated for 48 hrs by CCK8 assay relative to control; type: functional; conditions: read-out: GI
Procedure, shortened: (§2)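 Single-concentration screen of six cancer cell lines. Cells were exposed to 10 μM compound and growth was measured by CCK-8 assay. Results are reported as inhibition rate at 10 μM.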

MOLM-13 [5] = assay: Induction of apoptosis in human MOLM-13 cells assessed as early apoptotic cells at 10 uM incubated for 48 hrs by Annexin V-FITC/PI staining based flow cytometric analysis (reference value: 4.10%); type: functional
MOLM-13 [6] = assay: Induction of apoptosis in human MOLM-13 cells assessed as viable cells at 10 uM incubated for 48 hrs by Annexin V-FITC/PI staining based flow cytometric analysis (reference value: 92.24%); type: functional; conditions: read-out: Activity
MOLM-13 [7] = assay: Antiproliferative activity against human MOLM-13 cells assessed as inhibition of cell growth incubated for 48 hrs by CCK8 assay; type: functional, cell-based; conditions: MOLM-13, 48 h; procedure, shortened: as §1
U-251 = assay: Antiproliferative activity against human U-251 cells assessed as cell growth inhibition at 10 uM incubated for 48 hrs by CCK8 assay relative to control; type: functional; conditions: read-out: GI; procedure, shortened: as §2
MOLM-13 [8] = assay: Antiproliferative activity against human MOLM-13 cells assessed as cell growth inhibition at 10 uM incubated for 48 hrs by CCK8 assay relative to control; type: functional; conditions: read-out: GI; procedure, shortened: as §2
HeLa [9] = assay: Antiproliferative activity against human HeLa cells assessed as cell growth inhibition at 10 uM incubated for 48 hrs by CCK8 assay relative to control; type: functional; conditions: read-out: GI; procedure, shortened: as §2
[10] = Antiproliferative activity against Renal 1983 cells (unknown origin) assessed as inhibition of cell proliferation; type: functional, cell-based; conditions: Renal 1983 cell
MOLM-13 [11] = assay: Cell cycle arrest in human MOLM-13 cells assessed as accumulation of G2/M phase cells at 10 uM incubated for 24 hrs by RNase A/PI staining based flow cytometry analysis (reference value: 11.74%); type: functional
MOLM-13 [12] = assay: Cell cycle arrest in human MOLM-13 cells assessed as accumulation of G0/G1 phase cells at 10 uM incubated for 24 hrs by RNase A/PI staining based flow cytometry analysis (reference value: 38.14%); type: functional
HeLa [13] = assay: Antiproliferative activity against human HeLa cells assessed as inhibition of cell proliferation; type: functional, cell-based
MOLM-13 [14] = assay: Cell cycle arrest in human MOLM-13 cells assessed as accumulation of S phase cells at 10 uM incubated for 24 hrs by RNase A/PI staining based flow cytometry analysis (reference value: 50.12%); type: functional
NB-4 [15] = assay: Antiproliferative activity against human NB4 cells assessed as cell growth inhibition at 10 uM incubated for 48 hrs by CCK8 assay relative to control; type: functional; conditions: read-out: GI; procedure, shortened: as §2
A549 = assay: Antiproliferative activity against human A549 cells assessed as cell growth inhibition at 10 uM incubated for 48 hrs by CCK8 assay relative to control; type: functional; conditions: read-out: GI; procedure, shortened: as §2
MCF7 = assay: Antiproliferative activity against human MCF7 cells assessed as inhibition of cell proliferation; type: functional, cell-based
MOLM-13 [16] = assay: Induction of apoptosis in human MOLM-13 cells assessed as late apoptotic cells at 10 uM incubated for 48 hrs by Annexin V-FITC/PI staining based flow cytometric analysis (reference value: 3.17%); type: functional
MOLM-13 [17] = assay: Induction of apoptosis in human MOLM-13 cells assessed as late apoptotic cells at 2.5 uM incubated for 48 hrs by Annexin V-FITC/PI staining based flow cytometric analysis (reference value: 3.17%); type: functional
MOLM-13 [18] = assay: Induction of apoptosis in human MOLM-13 cells assessed as necrotic cells at 5 uM incubated for 48 hrs by Annexin V-FITC/PI staining based flow cytometric analysis (reference value: 0.48%); type: functional
PBMC = assay: Cytotoxicity against human PBMC assessed as reduction in cell viability incubated for 48 hrs by CCK8 assay; type: toxicity, cell-based; procedure, shortened: as §1
MOLM-13 [19] = assay: Cell cycle arrest in human MOLM-13 cells assessed as accumulation of G0/G1 phase cells at 2.5 uM incubated for 24 hrs by RNase A/PI staining based flow cytometry analysis (reference value: 38.14%); type: functional
MOLM-13 [20] = assay: Cell cycle arrest in human MOLM-13 cells assessed as accumulation of G0/G1 phase cells at 5 uM incubated for 24 hrs by RNase A/PI staining based flow cytometry analysis (reference value: 38.14%); type: functional
MOLM-13 [21] = assay: Induction of apoptosis in human MOLM-13 cells assessed as necrotic cells at 2.5 uM incubated for 48 hrs by Annexin V-FITC/PI staining based flow cytometric analysis (reference value: 0.48%); type: functional
MOLM-13 [22] = assay: Cell cycle arrest in human MOLM-13 cells assessed as accumulation of S phase cells at 5 uM incubated for 24 hrs by RNase A/PI staining based flow cytometry analysis (reference value: 50.12%); type: functional
MOLM-13 [23] = assay: Induction of apoptosis in human MOLM-13 cells assessed as early apoptotic cells at 2.5 uM incubated for 48 hrs by Annexin V-FITC/PI staining based flow cytometric analysis (reference value: 4.10%); type: functional
MOLM-13 [24] = assay: Cell cycle arrest in human MOLM-13 cells assessed as accumulation of S phase cells at 2.5 uM incubated for 24 hrs by RNase A/PI staining based flow cytometry analysis (reference value: 50.12%); type: functional
MOLM-13 [25] = assay: Induction of apoptosis in human MOLM-13 cells assessed as early apoptotic cells at 5 uM incubated for 48 hrs by Annexin V-FITC/PI staining based flow cytometric analysis (reference value: 4.10%); type: functional
MOLM-13 [26] = assay: Cell cycle arrest in human MOLM-13 cells assessed as accumulation of G2/M phase cells at 2.5 uM incubated for 24 hrs by RNase A/PI staining based flow cytometry analysis (reference value: 11.74%); type: functional
MOLM-13 [27] = assay: Induction of apoptosis in human MOLM-13 cells assessed as viable cells at 2.5 uM incubated for 48 hrs by Annexin V-FITC/PI staining based flow cytometric analysis (reference value: 92.24%); type: functional; conditions: read-out: Activity
MOLM-13 [28] = assay: Induction of apoptosis in human MOLM-13 cells assessed as viable cells at 5 uM incubated for 48 hrs by Annexin V-FITC/PI staining based flow cytometric analysis (reference value: 92.24%); type: functional; conditions: read-out: Activity
MOLM-13 [29] = assay: Induction of apoptosis in human MOLM-13 cells assessed as late apoptotic cells at 5 uM incubated for 48 hrs by Annexin V-FITC/PI staining based flow cytometric analysis (reference value: 3.17%); type: functional
MOLM-13 [30] = assay: Cell cycle arrest in human MOLM-13 cells assessed as accumulation of G2/M phase cells at 5 uM incubated for 24 hrs by RNase A/PI staining based flow cytometry analysis (reference value: 11.74%); type: functional

SMILES	Activity (MOLM-13 [1])	IC50 (JeKo-1 [2])	IC50 (NB-4 [3])	inhibition of growth at 10 µM (JeKo-1 [4])	Activity (MOLM-13 [5])	viability at 10 µM (MOLM-13 [6])	IC50 (MOLM-13 [7])	inhibition of growth at 10 µM (U-251)	inhibition of growth at 10 µM (MOLM-13 [8])	inhibition of growth at 10 µM (HeLa [9])	Activity (MOLM-13 [11])	Activity (MOLM-13 [12])	Activity (MOLM-13 [14])	inhibition of growth at 10 µM (NB-4 [15])	inhibition of growth at 10 µM (A549)	Activity (MOLM-13 [16])	other results
COc1ccc2c(c1OC)C(=O)O[C@@H]2[C@H]1c2c(cc3c(c2OC)OCO3)CCN1C [NOSCAPINE]	1.71%	> 20 µM	> 20 µM	< 5%	6.9%	83%	> 20 µM	< 5%	19%	< 5%	13.8%	25.66%	60.54%	26.7%	< 5%	8.44%	IC50 [10]: 39 µM; IC50 (HeLa [13]): 25 µM; IC50 (MCF7): 42 µM
COc1ccc2c(c1OC)C(=O)O[C@@H]2[C@H]1c2c(c(CC3CN(C(C)=O)C3)c3c(c2OC)OCO3)CCN1C	–	> 20 µM	> 20 µM	–	–	–	> 20 µM	–	–	–	–	–	–	–	–	–	–
CCNC(=O)N1CCc2c(CC3CN(C(=O)OCc4ccccc4)C3)c3c(c(OC)c2[C@@H]1[C@H]1OC(=O)c2c1ccc(OC)c2OC)OCO3	–	6.97 µM	10.4 µM	–	–	–	6.47 µM	–	–	–	–	–	–	–	–	–	–
COc1ccc2c(c1OC)C(=O)O[C@@H]2[C@H]1c2c(c(Br)c3c(c2OC)OCO3)CCN1C	0.69%	11.5 µM	16.3 µM	48.9%	10.63%	78.1%	15.3 µM	< 5%	41.9%	28.1%	36.44%	32.96%	30.6%	38.3%	15.9%	10.56%	–
COc1ccc2c(c1OC)C(=O)O[C@@H]2[C@@H]1NCCc2c(CC3CN(C(=O)OCc4ccccc4)C3)c3c(c(OC)c21)OCO3	–	7.57 µM	13.2 µM	–	–	–	7.78 µM	–	–	–	–	–	–	–	–	–	–
COc1ccc2c(c1OC)C(=O)O[C@@H]2[C@H]1c2c(c(CC3CN(C)C3)c3c(c2OC)OCO3)CCN1C	–	> 20 µM	> 20 µM	–	–	–	> 20 µM	–	–	–	–	–	–	–	–	–	–
COc1ccc2c(c1OC)C(=O)O[C@@H]2[C@H]1c2c(c(CC3CN(C(=O)OCc4ccccc4)C3)c3c(c2OC)OCO3)CCN1C(=O)OC(C)(C)C	3.2%	3.39 µM	5.25 µM	74.3%	19.67%	53.5%	3.12 µM	37.1%	79.8%	62.7%	5.11%	12.45%	82.44%	60.5%	57%	23.68%	Activity (MOLM-13 [17]): 4.35%; Activity (MOLM-13 [18]): 2.41%; Activity (PBMC): Non-Toxic; Activity (MOLM-13 [19]): 36.94%; Activity (MOLM-13 [20]): 16.37%; Activity (MOLM-13 [21]): 0.52%; Activity (MOLM-13 [22]): 73.67%; Activity (MOLM-13 [23]): 5.01%; Activity (MOLM-13 [24]): 46.7%; Activity (MOLM-13 [25]): 16.95%; Activity (MOLM-13 [26]): 16.36%; viability at 2.5 µM (MOLM-13 [27]): 90.1%; viability at 5 µM (MOLM-13 [28]): 62%; Activity (MOLM-13 [29]): 18.62%; Activity (MOLM-13 [30]): 9.96%
